Assay results: ChEMBL document CHEMBL3769334, “Interaction of prodigiosin with HSA and β-Lg: Spectroscopic and molecular docking studies” (Bioorg Med Chem, 2016); call rule not given here

Key:
Albumin [1] = molecular target: T1, Albumin (Homo sapiens, UniProt P02768); test: Binding affinity to human serum albumin assessed as Stern-Volmer quenching constant at 290 K after 10 mins by fluorescence assay; format: ADME; settings: isolated protein
Summary of the method: (§1)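 HSA at 0.4 µM in 20 mM Tris pH 7.4, titrated with prodigiosin at 0–3.2 µM from a methanol stock. Samples equilibrated 10 min after each addition. Excitation 295 nm, emission 310–600 nm, intensity read at the emission maximum. Run at 290, 300 and 310 K. Kb and n from log[(F0−F)/F] versus log[Q].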

Albumin [2] = molecular target: T1, Albumin; test: Binding affinity to human serum albumin assessed as Stern-Volmer quenching constant at 300 K after 10 mins by fluorescence assay; format: ADME; settings: isolated protein; summary of the method: as §1
Albumin [3] = molecular target: T1, Albumin; test: Binding affinity to human serum albumin assessed as Stern-Volmer quenching constant at 310 K after 10 mins by fluorescence assay; format: ADME; settings: isolated protein; summary of the method: as §1
Beta-lactoglobulin [4] = molecular target: T2, Beta-lactoglobulin (Bos taurus, UniProt P02754); test: Binding affinity to bovine beta-lactoglobulin assessed as Stern-Volmer quenching constant at 290 K after 10 mins by fluorescence assay; format: ADME; settings: cattle
T2 sequence (P02754 whole entry): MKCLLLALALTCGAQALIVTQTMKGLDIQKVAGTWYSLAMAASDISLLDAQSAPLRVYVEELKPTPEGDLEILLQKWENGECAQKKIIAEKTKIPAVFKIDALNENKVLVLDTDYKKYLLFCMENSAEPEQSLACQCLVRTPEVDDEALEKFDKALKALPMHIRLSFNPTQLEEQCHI
Summary of the method: (§2)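 Intrinsic Trp fluorescence of β-Lg at 1 µM in Tris-HCl pH 7.4, titrated with prodigiosin added from a methanol stock. Samples equilibrated 10 min after each addition. Excitation 295 nm, emission 310–600 nm, intensity read at the emission maximum. Run at 290, 300 and 310 K with a water-bath thermostat. Binding parameters taken from quenching data.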

Beta-lactoglobulin [5] = molecular target: T2, Beta-lactoglobulin; test: Binding affinity to bovine beta-lactoglobulin assessed as Stern-Volmer quenching constant at 300 K after 10 mins by fluorescence assay; format: ADME; settings: cattle; summary of the method: as §2
Beta-lactoglobulin [6] = molecular target: T2, Beta-lactoglobulin; test: Binding affinity to bovine beta-lactoglobulin assessed as Stern-Volmer quenching constant at 310 K after 10 mins by fluorescence assay; format: ADME; settings: cattle; summary of the method: as §2
Albumin [7] = molecular target: T1, Albumin; test: Binding affinity to human serum albumin assessed as bimolecular quenching rate constant at 290 K after 10 mins by fluorescence assay; format: ADME; settings: isolated protein; summary of the method: as §1
Albumin [8] = molecular target: T1, Albumin; test: Binding affinity to human serum albumin assessed as bimolecular quenching rate constant at 300 K after 10 mins by fluorescence assay; format: ADME; settings: isolated protein; summary of the method: as §1
Albumin [9] = molecular target: T1, Albumin; test: Binding affinity to human serum albumin assessed as bimolecular quenching rate constant at 310 K after 10 mins by fluorescence assay; format: ADME; settings: isolated protein; summary of the method: as §1
Beta-lactoglobulin [10] = molecular target: T2, Beta-lactoglobulin; test: Binding affinity to bovine beta-lactoglobulin assessed as bimolecular quenching rate constant at 290 K after 10 mins by fluorescence assay; format: ADME; settings: cattle; summary of the method: as §2
Beta-lactoglobulin [11] = molecular target: T2, Beta-lactoglobulin; test: Binding affinity to bovine beta-lactoglobulin assessed as bimolecular quenching rate constant at 300 K after 10 mins by fluorescence assay; format: ADME; settings: cattle; summary of the method: as §2
Beta-lactoglobulin [12] = molecular target: T2, Beta-lactoglobulin; test: Binding affinity to bovine beta-lactoglobulin assessed as bimolecular quenching rate constant at 310 K after 10 mins by fluorescence assay; format: ADME; settings: cattle; summary of the method: as §2
Albumin [13] = molecular target: T1, Albumin; test: Binding affinity to human serum albumin at 290 K after 10 mins by fluorescence assay; format: ADME; settings: isolated protein; summary of the method: as §1
Albumin [14] = molecular target: T1, Albumin; test: Binding affinity to human serum albumin at 300 K after 10 mins by fluorescence assay; format: ADME; settings: isolated protein; summary of the method: as §1
Albumin [15] = molecular target: T1, Albumin; test: Binding affinity to human serum albumin at 310 K after 10 mins by fluorescence assay; format: ADME; settings: isolated protein; summary of the method: as §1
Beta-lactoglobulin [16] = molecular target: T2, Beta-lactoglobulin; test: Binding affinity to bovine beta-lactoglobulin at 290 K after 10 mins by fluorescence assay; format: ADME; settings: cattle; summary of the method: as §2
Beta-lactoglobulin [17] = molecular target: T2, Beta-lactoglobulin; test: Binding affinity to bovine beta-lactoglobulin at 300 K after 10 mins by fluorescence assay; format: ADME; settings: cattle; summary of the method: as §2
Beta-lactoglobulin [18] = molecular target: T2, Beta-lactoglobulin; test: Binding affinity to bovine beta-lactoglobulin at 310 K after 10 mins by fluorescence assay; format: ADME; settings: cattle; summary of the method: as §2
Albumin [19] = molecular target: T1, Albumin; test: Binding affinity to human serum albumin assessed as quenching of protein-compound complex at protein/compound molar ratio of 5 at 290 K after 10 mins by fluorescence assay; format: ADME; settings: isolated protein; summary of the method: as §1
Beta-lactoglobulin [20] = molecular target: T2, Beta-lactoglobulin; test: Binding affinity to bovine beta-lactoglobulin assessed as association constant at pH 7.4 after 30 mins by fluorescence assay; format: ADME; settings: cattle, pH 7.4, 0.5 h
Summary of the method: (§3)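 β-Lg solutions at pH 3.0, 5.5 and 7.4, incubated 30 min at 25 °C before prodigiosin was added. Intrinsic fluorescence excited at 295 nm, emission monitored at 310–600 nm.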

Beta-lactoglobulin [21] = molecular target: T2, Beta-lactoglobulin; test: Binding affinity to bovine beta-lactoglobulin assessed as association constant at pH 5.5 after 30 mins by fluorescence assay; format: ADME; settings: cattle, pH 5.5, 0.5 h; summary of the method: as §3
Beta-lactoglobulin [22] = molecular target: T2, Beta-lactoglobulin; test: Binding affinity to bovine beta-lactoglobulin assessed as association constant at pH 3 after 30 mins by fluorescence assay; format: ADME; settings: cattle, pH 3, 0.5 h; summary of the method: as §3
Albumin [23] = molecular target: T1, Albumin; test: Displacement of warfarin from human serum albumin at 0.4 to 3.2 uM after 30 mins by fluorescence assay; settings: 0.5 h
Summary of the method: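 HSA and warfarin at equal (1:1) concentrations, preincubated 30 min. Prodigiosin added at 0.4–3 µM. Fluorescence excited at 295 nm and recorded at 310–600 nm, with and without prodigiosin.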

Albumin [24] = molecular target: T1, Albumin; test: Binding affinity to human serum albumin assessed as quenching of protein-compound complex at protein/compound molar ratio of 7 at 300 to 310 K after 10 mins by fluorescence assay; format: ADME; settings: isolated protein; summary of the method: as §1
[25] = molecular target: Beta-lactoglobulin (Bos taurus) (UniProt P02754); test: Binding affinity to bovine beta-lactoglobulin assessed as quenching of protein-compound complex at protein/compound molar ratio of 4 at 310 K after 10 mins by fluorescence assay; settings: isolated protein
[26] = molecular target: Beta-lactoglobulin (Bos taurus) (UniProt P02754); test: Binding affinity to bovine beta-lactoglobulin assessed as quenching of protein-compound complex at protein/compound molar ratio of 7 at 290 K after 10 mins by fluorescence assay; settings: isolated protein
[27] = molecular target: Beta-lactoglobulin (Bos taurus) (UniProt P02754); test: Binding affinity to bovine beta-lactoglobulin assessed as quenching of protein-compound complex at protein/compound molar ratio of 7 at 300 K after 10 mins by fluorescence assay; settings: isolated protein

T1 sequence (P02768 whole entry): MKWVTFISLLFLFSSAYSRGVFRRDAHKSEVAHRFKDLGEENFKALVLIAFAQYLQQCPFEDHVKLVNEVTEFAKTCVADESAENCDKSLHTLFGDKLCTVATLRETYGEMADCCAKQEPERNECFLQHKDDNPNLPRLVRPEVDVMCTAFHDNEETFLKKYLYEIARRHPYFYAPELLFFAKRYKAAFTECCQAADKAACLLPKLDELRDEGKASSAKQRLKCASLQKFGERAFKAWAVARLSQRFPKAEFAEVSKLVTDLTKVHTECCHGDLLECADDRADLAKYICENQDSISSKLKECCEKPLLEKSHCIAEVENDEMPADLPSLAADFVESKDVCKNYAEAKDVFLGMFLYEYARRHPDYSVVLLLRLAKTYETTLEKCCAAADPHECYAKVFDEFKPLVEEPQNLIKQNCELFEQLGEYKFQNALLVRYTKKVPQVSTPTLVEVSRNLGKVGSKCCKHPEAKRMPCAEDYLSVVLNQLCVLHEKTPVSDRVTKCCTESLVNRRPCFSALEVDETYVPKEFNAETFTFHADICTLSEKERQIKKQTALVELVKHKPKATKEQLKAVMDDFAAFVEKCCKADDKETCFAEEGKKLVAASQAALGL

## CCCCCC1=C/C(=C\c2[nH]c(-c3ccc[nH]3)cc2OC)N=C1C
Albumin [1]
  KSV: 8.14 ×10⁴ /M
Albumin [2]
  KSV: 6.891 ×10⁴ /M
Albumin [3]
  KSV: 4.043 ×10⁴ /M
Beta-lactoglobulin [4]
  KSV: 5.02 ×10⁴ /M
Beta-lactoglobulin [5]
  KSV: 7.28 ×10⁴ /M
Beta-lactoglobulin [6]
  KSV: 10.6 ×10⁴ /M
Albumin [7]
  Kq: 8.14 ×10¹² /M/s
Albumin [8]
  Kq: 6.891 ×10¹² /M/s
Albumin [9]
  Kq: 4.043 ×10¹² /M/s
Beta-lactoglobulin [10]
  Kq: 3.92 ×10¹² /M/s
Beta-lactoglobulin [11]
  Kq: 5.69 ×10¹² /M/s
Beta-lactoglobulin [12]
  Kq: 8.28 ×10¹² /M/s
Albumin [13]
  Activity: Dose-dependent effect
  Kb: 48400 M⁻¹
Albumin [14]
  Activity: Dose-dependent effect
  Kb: 44100 M⁻¹
Albumin [15]
  Activity: Dose-dependent effect
  Kb: 34000 M⁻¹
Beta-lactoglobulin [16]
  Kb: 12500 M⁻¹
Beta-lactoglobulin [17]
  Kb: 19900 M⁻¹
Beta-lactoglobulin [18]
  Kb: 53700 M⁻¹
Albumin [19]
  Activity: 80%
Beta-lactoglobulin [20]
  Ka: 1.99 ×10⁴ /M
Beta-lactoglobulin [21]
  Ka: 1548 M⁻¹
Beta-lactoglobulin [22]
  Ka: 184 M⁻¹
Albumin [23]
  Activity: Active
Albumin [24]
  Activity: 85%
[25]
  Activity: 90%
[26]
  Activity: 78%
[27]
  Activity: 82%
